Source: ChEMBL document CHEMBL4342473, “Lead Optimization of Benzoxazolone Carboxamides as Orally Bioavailable and CNS Penetrant Acid Ceramidase Inhibitors” (J Med Chem, 2020)
The source made the active and inactive calls. The calls are words filed in the database; no cut-off is given here.

Tests used:
[1] = molecular target: T1, Lysosomal acid glucosylceramidase (Homo sapiens) (UniProt P04062); test: Inhibition of human full length GCase at 1 to 10 uM using 4-MUG as fluorogenic substrate incubated for 15 mins by fluorescence based assay
T1 sequence (whole entry): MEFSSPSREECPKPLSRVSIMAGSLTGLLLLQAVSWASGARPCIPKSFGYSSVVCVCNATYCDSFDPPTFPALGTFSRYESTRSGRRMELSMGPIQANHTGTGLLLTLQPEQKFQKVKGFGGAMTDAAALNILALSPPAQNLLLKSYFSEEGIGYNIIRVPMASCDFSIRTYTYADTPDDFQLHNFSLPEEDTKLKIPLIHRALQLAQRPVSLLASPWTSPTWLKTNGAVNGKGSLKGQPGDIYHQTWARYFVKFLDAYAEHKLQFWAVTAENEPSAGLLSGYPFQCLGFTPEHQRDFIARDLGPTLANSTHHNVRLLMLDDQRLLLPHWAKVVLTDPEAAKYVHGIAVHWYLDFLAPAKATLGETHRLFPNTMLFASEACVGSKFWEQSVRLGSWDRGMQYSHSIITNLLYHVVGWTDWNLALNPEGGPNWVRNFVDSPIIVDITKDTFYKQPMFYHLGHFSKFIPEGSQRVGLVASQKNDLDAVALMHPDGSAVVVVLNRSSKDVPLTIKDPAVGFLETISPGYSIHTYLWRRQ

[2] = molecular target: T2, Acid ceramidase (Homo sapiens) (UniProt Q13510); test: Inhibition of acid ceramidase in human SH-SY5Y cells assessed as increase in intracellular accumulation of Cer (d18:1/16:0) measured after 3 hrs by LC/MS analysis; type: cell-based
T2 sequence (whole entry): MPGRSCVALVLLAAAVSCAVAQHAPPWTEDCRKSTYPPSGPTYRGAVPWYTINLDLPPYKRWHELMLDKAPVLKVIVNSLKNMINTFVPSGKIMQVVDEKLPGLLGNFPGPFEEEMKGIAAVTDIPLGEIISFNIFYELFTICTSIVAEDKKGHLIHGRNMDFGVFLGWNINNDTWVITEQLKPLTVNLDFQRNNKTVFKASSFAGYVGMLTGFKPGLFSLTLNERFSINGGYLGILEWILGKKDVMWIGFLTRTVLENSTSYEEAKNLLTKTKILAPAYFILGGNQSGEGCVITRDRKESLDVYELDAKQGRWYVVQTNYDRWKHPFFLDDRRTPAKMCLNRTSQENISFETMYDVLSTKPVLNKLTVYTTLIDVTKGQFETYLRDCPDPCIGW
Method in brief: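 SH-SY5Y neuroblastoma cells exposed 3 h to 1, 2.5, 5 and 10 μM; AC activity by LC/MS-based assay; ceramide species, sphingosine, SM and HexCer (d18:1/16:0) quantified by LC/MS; means ± S.E.M. of at least six determinations, experiment repeated twice.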

[3] = molecular target: T2, Acid ceramidase (Homo sapiens); test: Inhibition of acid ceramidase in human SH-SY5Y cells assessed as increase in intracellular accumulation of Cer (d18:0/16:0) at 10 uM measured up to 6 hrs by LC/MS analysis; type: cell-based
Method in brief: (§1)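 Human neuroblastoma SH-SY5Y cells incubated with compound at 10 μM for 30 min, 1 h, 3 h and 6 h; AC activity by LC/MS-based activity assay; Cer (d18:0/16:0), Cer (d18:1/16:0), sphingosine, SM (d18:1/16:0) and HexCer (d18:1/16:0) quantified by LC/MS.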

[4] = molecular target: T2, Acid ceramidase (Homo sapiens); test: Inhibition of acid ceramidase in human SH-SY5Y cells assessed as decrease in sphingosine level at 10 uM measured up to 6 hrs by LC/MS analysis; type: cell-based; method in brief: as §1
[5] = Toxicity in C57BL/6 mouse assessed as clinical abnormalities at 20 to 120 mg/kg, ip administered for 4 days; type: organism-based; details: in vivo, 96 h
Mus musculus = test: Neuroprotective activity in ip dosed C57BL/6J/129SvEV mouse model of Gaucher's disease assessed as reduction in GluSph (d18:1) level in brain administered once daily for 14 days measured 1 hr post-last dose by MS analysis; type: functional, organism-based
Method in brief: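 4L;C* mice (neuropathic Gaucher model) given 30 or 90 mg kg–1 i.p. once daily for 14 days from postnatal day 5; killed 1 h after last dose; brain GluSph (d18:1) measured; N = 4–8 per group, mixed sexes.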

[6] = Unbound plasma concentration in C57BL/6J/129SvEV mouse model of Gaucher's disease at 90 mg/kg, ip administered once daily for 14 days measured 1 hr post last dose; type: ADME, organism-based; details: in vivo
Method in brief: (§2)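 4L;C* mice dosed i.p. once daily for 14 days, killed 1 h after last dose (day 14); plasma and brain drug levels measured; unbound concentrations from plasma and brain unbound fractions (mean of two technical replicates); N = 4–8, mixed sexes.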

[7] = Unbound plasma concentration in C57BL/6J/129SvEV mouse model of Gaucher's disease at 30 mg/kg, ip administered once daily for 14 days measured 1 hr post last dose; type: ADME, organism-based; details: in vivo; method in brief: as §2
[8] = Unbound plasma concentration in twitcher mouse model of Krabbe's disease at 90 mg/kg, ip administered once daily for 20 days measured 1 hr post-last dose; type: ADME, organism-based; details: in vivo
Method in brief: (§3)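 Twitcher mice dosed i.p. once daily for 20 days, sacrificed 1 h after last dose (day 20); drug measured in plasma and brain; unbound levels from unbound fractions (mean of two technical replicates); N = 3 males + 3 females per group.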

[9] = Unbound plasma concentration in twitcher mouse model of Krabbe's disease at 30 mg/kg, ip administered once daily for 20 days measured 1 hr post-last dose; type: ADME, organism-based; details: in vivo; method in brief: as §3
[10] = molecular target: T2, Acid ceramidase (Homo sapiens); test: Inhibition of acid ceramidase in human SH-SY5Y cells assessed as change in intracellular accumulation of SM (d18:1/16:0) at 10 uM measured up to 6 hrs by LC/MS analysis; type: cell-based; method in brief: as §1
[11] = molecular target: T2, Acid ceramidase (Homo sapiens); test: Inhibition of acid ceramidase in human SH-SY5Y cells assessed as change in intracellular accumulation of HexCer (d18:1/16:0) at 10 uM measured up to 6 hrs by LC/MS analysis; type: cell-based; method in brief: as §1
[12] = Ratio of unbound drug level in brain of C57BL/6J/129SvEV mouse model of Gaucher's disease at 30 mg/kg, ip administered once daily for 14 days measured 1 hr post-last dose to EC50 for inhibition of acid ceramidase in Krabbe's disease patient-derived primary fibroblasts; type: organism-based; details: in vivo
Method in brief: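 Gaucher-model 4L;C* mice (N = 4–8, mixed sexes) got 30 or 90 mg kg–1 i.p. once daily for 14 days from postnatal day 5 and were sacrificed 1 h after the day-14 dose. Compound levels were measured in plasma and brain, and unbound brain level came from brain fraction unbound (two technical replicates). The reference EC50 was from Krabbe patient primary fibroblasts incubated 2 h across concentrations (two independent experiments, duplicates).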

[13] = Ratio of unbound drug level in brain of twitcher mouse model of Krabbe's disease at 30 mg/kg,ip administered once daily for 20 days measured 1 hr post-last dose to EC50 for inhibition of acid ceramidase in Krabbe's disease patient-derived primary fibroblasts; type: organism-based; details: in vivo
Method in brief: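 Twitcher mice (3 males + 3 females per group) got 30 or 90 mg kg–1 i.p. once daily for 20 days from postnatal day 10 and were sacrificed 1 h after the day-20 dose. Plasma and brain levels were measured, and unbound brain level came from brain fraction unbound (two technical replicates). The EC50 was from Krabbe patient primary fibroblasts exposed 2 h to a concentration series (two independent experiments, duplicates).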

For `CC(C)CNC(=O)n1c(=O)oc2cc(C3CCN(C)CC3)ccc21`, the inhibition [1] was “inactive”, the inhibition [2] was “Dose-dependent effect” and the inhibition [3] was “Active”. The inhibition [4] was “Active”, the Activity [5] was “Non-Toxic” and the Activity (Mus musculus) was “Dose-dependent effect”. The “Cp(f)” value [6] was 2320 nM, the “Cp(f)” value [7] was 420 nM and the “Cp(f)” value [8] was 520 nM. The “Cp(f)” value [9] was 110 nM, the inhibition [10] was “inactive” and the inhibition [11] was “inactive”. The Ratio [12] was 1.9 and the Ratio [13] was 2.
